Experimental data from ChEMBL document CHEMBL2010652, “Synthesis and evaluation of analogues of estrone-3-O-sulfamate as potent steroid sulfatase inhibitors” (Bioorg Med Chem, 2012).

Key:
[1] = target: T1, Steryl-sulfatase (Homo sapiens, UniProt P08842)
T1 sequence (P08842 whole entry): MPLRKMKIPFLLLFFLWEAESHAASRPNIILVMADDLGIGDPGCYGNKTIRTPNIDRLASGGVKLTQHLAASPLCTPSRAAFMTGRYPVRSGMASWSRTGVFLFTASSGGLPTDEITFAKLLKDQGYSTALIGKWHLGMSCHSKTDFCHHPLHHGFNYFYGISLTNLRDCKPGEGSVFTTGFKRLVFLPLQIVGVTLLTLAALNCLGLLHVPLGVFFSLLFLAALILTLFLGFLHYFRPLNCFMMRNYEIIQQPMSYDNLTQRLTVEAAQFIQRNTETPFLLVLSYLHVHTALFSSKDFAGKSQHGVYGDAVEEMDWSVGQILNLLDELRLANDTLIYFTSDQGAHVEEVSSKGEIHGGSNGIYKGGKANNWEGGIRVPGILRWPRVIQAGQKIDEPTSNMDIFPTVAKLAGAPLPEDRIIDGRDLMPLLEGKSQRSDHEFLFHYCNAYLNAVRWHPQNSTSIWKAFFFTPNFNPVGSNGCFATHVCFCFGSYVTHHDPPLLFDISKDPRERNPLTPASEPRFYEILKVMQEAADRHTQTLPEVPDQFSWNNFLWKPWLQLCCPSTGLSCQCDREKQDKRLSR

[2] = target: T1, Steryl-sulfatase; assay: Inhibition of steroid sulfatase in human MCF7 cells using [3H]E1S as substrate after 20 hrs by scintillation spectrometry; format: cell-based
Procedure, shortened: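 Intact MCF-7 monolayers incubated 20 h at 37 °C with [3H]E1S (5 pmol, 7 × 10^5 dpm) in serum-free minimal essential medium, with or without inhibitor (0.1–10 range). Estrone product separated from E1S by toluene partition; [14C]estrone corrected procedural losses. 3H/14C counted by scintillation; E1S hydrolysed calculated from 3H counts and substrate specific activity; IC50 derived.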

[3] = target: T2, Steryl-sulfatase (Homo sapiens) (UniProt P08842); assay: Inhibition of steroid sulfatase in human MCF7 cells using [3H]E1S as substrate at 10 uM after 20 hrs by scintillation spectrometry; format: cell-based
T2 sequence (whole entry): T1 sequence (P08842 whole entry)
Procedure, shortened: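 Intact MCF-7 monolayers exposed to inhibitor with [3H]E1S (5 pmol, 60 Ci/mmol) in serum-free minimal essential medium, 20 h at 37 °C. Product estrone split from E1S by toluene partition, with [14C]estrone as recovery marker. 3H and 14C counted by scintillation. E1S hydrolysed calculated from 3H counts, corrected for volumes and 14C recovery, and from substrate specific activity.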

[4] = system: Rattus norvegicus; assay: Inhibition of steroid sulfatase in rat liver at 10 mg/kg, po administered as single dose measured up to 7 days; format: functional; conditions: 168 h
[5] = system: Rattus norvegicus; assay: Inhibition of steroid sulfatase in rat liver at 10 mg/kg, po; format: functional
[6] = system: Rattus norvegicus; assay: Inhibition of steroid sulfatase in rat liver at 10 mg/kg, sc administered as single dose measured up to 7 days; format: functional; conditions: 168 h, route subcutaneous
[7] = system: Rattus norvegicus; assay: Inhibition of steroid sulfatase in rat liver at 10 mg/kg, sc; format: functional; conditions: route subcutaneous
[8] = target: T2, Steryl-sulfatase (Homo sapiens); conditions: MCF7, 0.01 uM

Compound	IC50 [1] [nM]	IC50 [2] [nM]	other results
C[C@]12CC[C@@H]3c4ccc(OS(N)(=O)=O)c(Br)c4CC[C@H]3[C@@H]1CCC2=O	1200	42	–
CCCc1cc2c(cc1OS(N)(=O)=O)CC[C@@H]1[C@@H]2CC[C@]2(C)C(=O)CC[C@@H]12	2900	236	–
C[C@]12CC[C@@H]3c4cc([N+](=O)[O-])c(OS(N)(=O)=O)cc4CC[C@H]3[C@@H]1CCC2=O	70	8.3	–
CCCc1cc2c(c(CCC)c1OS(N)(=O)=O)CC[C@@H]1[C@@H]2CC[C@]2(C)C(=O)CC[C@@H]12	> 10000	–	inhibition [3]: < 10%
CCCc1c(OS(N)(=O)=O)ccc2c1CC[C@@H]1[C@@H]2CC[C@]2(C)C(=O)CC[C@@H]12	> 10000	–	inhibition [3]: < 10%
C[C@]12CC[C@@H]3c4cc5c(cc4CC[C@H]3[C@@H]1CCC2=O)OS(=O)(=O)N5	> 10000	–	–
C[C@]12CC[C@@H]3c4cc(C(F)F)c(OS(N)(=O)=O)cc4CC[C@H]3[C@@H]1CCC2=O	0.1	–	–
C[C@]12CC[C@@H]3c4cc(F)c(OS(N)(=O)=O)cc4CC[C@H]3[C@@H]1CCC2=O	5.6	0.62	–
C[C@]12CC[C@@H]3c4cc(C#N)c(OS(N)(=O)=O)cc4CC[C@H]3[C@@H]1CCC2=O	5.2	1.2	–
C[C@]12CC[C@@H]3c4cc(Br)c(OS(N)(=O)=O)cc4CC[C@H]3[C@@H]1CCC2=O	–	0.11	–
C[C@]12CC[C@@H]3c4ccc5c(c4CC[C@H]3[C@@H]1CCC2=O)NS(=O)(=O)O5	> 10000	–	–
C[C@]12CC[C@@H]3c4cc(Cl)c(OS(N)(=O)=O)cc4CC[C@H]3[C@@H]1CCC2=O	3.4	0.44	–
CN1c2cc3c(cc2OS1(=O)=O)CC[C@@H]1[C@@H]3CC[C@]2(C)C(=O)CC[C@@H]12	> 10000	–	–
C[C@]12CC[C@@H]3c4ccc(OS(N)(=O)=O)cc4CC[C@H]3[C@@H]1CCC2=O [EMATE]	18	0.83	inhibition in vivo at 10 mg/kg [4]: > 95%; inhibition in vivo at 10 mg/kg [5]: 99%; inhibition in vivo at 10 mg/kg [6]: > 95%; inhibition in vivo at 10 mg/kg [7]: 99%
CCc1cc2c(cc1OS(N)(=O)=O)CC[C@@H]1[C@@H]2CC[C@]2(C)C(=O)CC[C@@H]12	820	–	–
Cc1cc2c(cc1OS(N)(=O)=O)CC[C@@H]1[C@@H]2CC[C@]2(C)C(=O)CC[C@@H]12	> 10000	–	–
C[C@]12CC[C@@H]3c4cc(I)c(OS(N)(=O)=O)cc4CC[C@H]3[C@@H]1CCC2=O	–	0.81	–
C=CCc1cc2c(cc1OS(N)(=O)=O)CC[C@@H]1[C@@H]2CC[C@]2(C)C(=O)CC[C@@H]12	2500	37	–
C[C@]12CC[C@@H]3c4ccc(OS(N)(=O)=O)c([N+](=O)[O-])c4CC[C@H]3[C@@H]1CCC2=O	0.8	0.01	–
C=CCc1cc2c(c(CC=C)c1OS(N)(=O)=O)CC[C@@H]1[C@@H]2CC[C@]2(C)C(=O)CC[C@@H]12	> 10000	–	inhibition [3]: < 10%
C[C@@]12CCC[C@H]1[C@@H]1CCc3cc(OS(N)(=O)=O)ccc3[C@H]1CC2	199	–	inhibition [8]: 97%
